Series [1] deals with Trypanosoma brucei brucei. The series can be described thus: Antitrypanosomal activity against Trypanosoma brucei brucei 427 assessed as parasite growth inhibition incubated for 48 hrs by resazurin dye based assay. Type of series: functional, organism-based. In outline:
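Log-phase T. b. brucei 427 at 1200 parasites/mL in HMI-9 with 10% FCS, preincubated 24 h at 37 °C/5% CO₂. Serial dilutions made in DMEM, final 83.34 to 0.04 μM, 48 h exposure. 0.49 mM resazurin solution added, then 2 h at 37 °C plus 22 h at room temperature. Fluorescence read at ex 535/em 590 nm; IC50 from concentration curves.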
For orientation: The colour change of resazurin is a common sign of viable cells or microbes.

Series [2] is described as follows: Selectivity index, ratio of IC50 for human HEK293 cells to IC50 for antitrypanosomal activity against Trypanosoma brucei brucei 427. Type of series: toxicity. Conditions: read-out: Ratio IC50.
Series [3] deals with Trypanosoma brucei brucei. The series can be described thus: Antitrypanosomal activity against Trypanosoma brucei brucei 427 assessed as parasite growth inhibition at 41.7 uM incubated for 48 hrs by resazurin dye based assay relative to control. Type of series: functional. Further details: scale not given: the % may be the effect or the level left.
Series [4] concerns HEK293. The series can be described thus: Cytotoxicity against human HEK293 cells assessed as reduction in cell viability at 41.7 uM incubated for 48 hrs by resazurin dye based assay relative to control. The note with it: hek293, 48 h.
The test system of series [5] is HEK293. The series can be described thus: Cytotoxicity against human HEK293 cells assessed as reduction in cell viability at 83.3 uM incubated for 48 hrs by resazurin dye based assay relative to control. Conditions: hek293, 48 h.
In series [6] the test system is Trypanosoma brucei brucei. The series can be described thus: Antitrypanosomal activity against Trypanosoma brucei brucei 427 assessed as parasite growth inhibition at 83.3 uM incubated for 48 hrs by resazurin dye based assay relative to control. Type of series: functional. Further details: scale not given: the % may be the effect or the level left.
The subject of series [7] is Trypanosoma brucei brucei. The series can be described thus: Antitrypanosomal activity against Trypanosoma brucei brucei 427 assessed as parasite growth inhibition at 79.4 uM incubated for 48 hrs by resazurin dye based assay relative to control. Further details: scale not given: the % may be the effect or the level left. Type of series: functional.
The test system of series [8] is HEK293. The series can be described thus: Cytotoxicity against human HEK293 cells assessed as reduction in cell viability at 79.4 uM incubated for 48 hrs by resazurin dye based assay relative to control. The note with it: hek293, 48 h.
A further series deals with L6. The series can be described thus: Cytotoxicity against rat L6 cells assessed as reduction in cell viability after 70 hrs by Alamar blue dye-based fluorometric analysis. Conditions: L6, 70 h. The essentials: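 Rat skeletal myoblast L6 cells, 4000 per well in RPMI 1640 with L-glutamine and 10% FBS. Eleven 3-fold dilutions from 100 to 0.002 μg/mL, 70 h. Wells checked by microscope, then Alamar Blue added for 2 h. Fluorescence read at 536/588 nm; IC50 by linear and 4-parameter logistic regression of dose-inhibition curves.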

Series [9] in a line: Selectivity index, ratio of IC50 for antitrypanosomal activity against bloodstream form of Trypanosoma brucei rhodesiense STIB900 to IC50 for antitrypanosomal activity against Trypanosoma brucei brucei 427. Type of series: functional.
Series [10] in a line: Selectivity index, ratio of IC50 for rat L6 cells to IC50 for antitrypanosomal activity against bloodstream form of Trypanosoma brucei rhodesiense STIB900. Type of series: toxicity. The note with it: read-out: Ratio IC50.
Series [11] deals with Trypanosoma brucei rhodesiense. The series can be described thus: Antitrypanosomal activity against bloodstream form of Trypanosoma brucei rhodesiense STIB900 incubated for 70 hrs by Alamar blue dye-based fluorometric analysis. The note with it: STIB900, 70 h. Type of series: functional, organism-based.
Series [12] relates to HEK293. The series can be described thus: Cytotoxicity against human HEK293 cells assessed as reduction in cell viability incubated for 48 hrs by resazurin dye based assay. In outline: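 HEK293 cells at 7.27×10⁴ cells/mL in DMEM with 10% FCS, preincubated 24 h at 37 °C/5% CO₂. Compounds serially diluted in DMEM, final 83.34 to 0.04 μM, 48 h. 0.49 mM resazurin solution in medium added, then 2 h at 37 °C plus 22 h at room temperature. Fluorescence read at 535/590 nm; IC50 calculated.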

Setting [13] is: Trypanosoma brucei, 427, 48 h, read-out: IC50.
Setting [14] is: Homo sapiens, HEK293, 48 h, read-out: IC50.

Bounds are passed on as bounds.

For `N=C(N)c1ccc(OCCCCCOc2ccc(C(=N)N)cc2)cc1` [PENTAMIDINE], the IC50 in series [1] (setting [13]) turned out to be 0.00213 µM. Further, in series [2], the selectivity ratio was 307.

Turning to `CC1(C)CC(=O)c2sc(NC(=O)c3sc4ccccc4c3-c3ccccc3)nc2C1`, the Activity in series [3] is on record as 93%; in the series on HEK293 [4] it was under 50%.

Consider `O=C1CCCc2nc(NC(=O)c3sc4ccccc4c3-c3ccccc3)sc21`, for which the Activity with HEK293 [5] was under 50%; in series [6] it was 77%.

On to `COc1ccc2sc(C(=O)Nc3nc4c(s3)C(=O)CC(C)(C)C4)c(Cl)c2c1`, for which the IC50 in series [1] (setting [13]) was found to be 5.86 µM. The Activity in the series with HEK293 [5] is given as under 50%. Also, the selectivity ratio in series [2] is over 14.

As to `COc1ccc(-c2c(C(=O)Nc3nc4c(s3)C(=O)CCC4)sc3ccccc23)cc1`, the IC50 in [1] (setting [13]) turned out to be 7.23 µM. In the series with HEK293 [5], the Activity is given as 88%. Also, in series [2], the selectivity ratio was over 12.

In the case of `Cc1ccc2c(Cl)c(C(=O)Nc3nc4c(s3)C(=O)CC(C)(C)C4)sc2c1`, the IC50 in series [1] (setting [13]) was 2.27 µM. Further, the Activity with HEK293 [5] is under 50%. For the same compound, the selectivity ratio in series [2] is over 37.

Regarding `CC1(C)CC(=O)c2sc(NC(=O)c3cccs3)nc2C1`, the results for the Activity (in series [7]; in the series on HEK293 [8]) were 90% and under 50%, respectively.

On to `O=C1CCCc2nc(NC(=O)c3sc4ccccc4c3Cl)sc21`, for which the IC50 in series [1] (setting [13]) stood at 2.5 µM; in the series on L6 it was 24.9 µM; in series [11], 8.96 µM. For the same compound, the Activity with HEK293 [5] was under 50%. In [9], the Ratio IC50 worked out at 4. Besides, the selectivity ratio is 3 in series [10] and over 48 in series [2].

Take `CC1(C)CC(=O)c2sc(NC(=O)c3sc4ccccc4c3-c3ccc(C(F)(F)F)cc3)nc2C1`: the Activity (with HEK293 [5]; in series [6]) was under 50% each time.

Take `O=C1CCCc2nc(NC(=O)c3sc4ccccc4c3-c3ccc(C(F)(F)F)cc3)sc21`: the figures for the Activity (in series [3]; in the series with HEK293 [5]) were 97% and 59%, respectively.

As to `Nc1nc(N)nc(Nc2ccc([As]3SCC(CO)S3)cc2)n1` (stereo unspecified) [MELARSOPROL], the IC50 in series [11] is 0.014 µM.

For the compound `C=CCN(C(=O)c1sc2ccccc2c1Cl)c1nc2c(s1)C(=O)CCC2`, the Activity (in the series on HEK293 [5]; in [6]) was under 50% throughout.

On to `Cc1ccc2c(Cl)c(C(=O)Nc3nc4c(s3)C(=O)CCC4)sc2c1`, for which the concentration for half-maximal inhibition (IC50) in [1] (setting [13]) was 7.77 µM. In addition, the Activity in the series on HEK293 [5] is under 50%. Further, the selectivity ratio in series [2] was over 11.

For `CC1(C)CC(=O)c2sc(NC(=O)c3cc4cccc(-c5ccccc5)c4s3)nc2C1`, in series [1] (setting [13]), the IC50 was 2.79 µM. The Activity in the series with HEK293 [8] is recorded as under 50%. Besides, in series [2], the selectivity ratio is over 28.

Consider `CC1(C)CC(=O)c2sc(NC(=O)c3cc4ccccc4s3)nc2C1`, for which the IC50 in series [1] (setting [13]) amounted to 0.75 µM; in the series with L6, 65.4 µM; in [11], 5.04 µM. Also, the selectivity ratio in series [10] is 13; in series [2], over 106. The Activity with HEK293 [8] is under 50%.

As to `CC1(C)CC(=O)c2sc(NC(=O)c3sc4ccccc4c3Cl)nc2C1`, the figures for the IC50 (in series [1] (setting [13]); in the series with HEK293 [12] (setting [14])) were 0.73 µM and 10.4 µM, respectively. For the same compound, the selectivity ratio in series [2] amounted to 14.

Take `O=C(Nc1nc2c(s1)C(=O)CCC2)c1cc2ccccc2s1`: the Activity in series [7] is reported as 97%; with HEK293 [8], under 50%.

Regarding `COc1cccc2cc(C(=O)Nc3nc4c(s3)C(=O)CC(C)(C)C4)sc12`, the half-inhibitory concentration (IC50) result in [1] is “Nd(Insoluble)”; in the series with L6, 54.5 µM; in the series with HEK293 [12] (hek293), “Nd(Insoluble)”; in series [11] it was 8.68 µM. In addition, the selectivity ratio in series [10] came to 6.

For `COc1cccc(-c2c(C(=O)Nc3nc4c(s3)C(=O)CCC4)sc3ccccc23)c1`, the IC50 in [1] (setting [13]) came out at 9.39 µM. The Activity with HEK293 [5] amounted to 88%. For the same compound, the selectivity ratio in series [2] is over 9.

For `O=C1CCCc2nc(NC(=O)c3sc4cc(Br)ccc4c3Cl)sc21`, the figures for the Activity (in [7]; in the series with HEK293 [8]) were 78% and under 50%, respectively.

On to `O=C(Nc1nc2c(s1)CCCC2)c1sc2ccccc2c1Cl`, for which the Activity is recorded as under 50% with HEK293 [5] and 89% in series [6].

As for `COc1ccc(-c2c(C(=O)Nc3nc4c(s3)C(=O)CC(C)(C)C4)sc3ccccc23)cc1`, the half-inhibitory concentration (IC50) in [1] (setting [13]) was 2.91 µM. Besides, the Activity in the series on HEK293 [5] is under 50%. Besides, the selectivity ratio in series [2] was over 29.

As for `O=C(Nc1nc2ccccc2s1)c1sc2ccccc2c1Cl`, the Activity (in the series with HEK293 [5]; in [6]) was under 50% throughout.

Regarding `O=C1CCCc2nc(NC(=O)c3sc4ccccc4c3-c3cccc4ccccc34)sc21`, the concentration for half-maximal inhibition (IC50) was 6.38 µM in [1] (setting [13]) and 4.63 µM in the series on HEK293 [12] (setting [14]). Also, in series [2], the selectivity ratio turned out to be 1.

As for `CC1(C)CC(=O)c2sc(NC(=O)c3sc4ccccc4c3-c3cccc4ccccc34)nc2C1`, the Activity in the series with HEK293 [5] was 52%; in series [6], 100%.

On to `COc1cc([C@@H]2c3cc4c(cc3[C@H](O)[C@H]3COC(=O)[C@H]23)OCO4)cc(OC)c1OC` [PODOFILOX], for which the half-inhibitory concentration (IC50) in the series on L6 stood at 0.011 µM.

`CC1(C)CC(=O)c2sc(NC(=O)c3nc4ccccc4s3)nc2C1`: the 50% inhibitory concentration (IC50) in [1] (setting [13]) is 1.41 µM; in the series with L6 it was 30.4 µM; in [11], 10.6 µM. Further, the figures for the selectivity ratio in series [10] and in [2] were 3 and over 56, respectively. Besides, the Activity in the series on HEK293 [8] is on record as under 50%.

As for `COc1cccc(-c2c(C(=O)Nc3nc4c(s3)C(=O)CC(C)(C)C4)sc3ccccc23)c1`, the 50% inhibitory concentration (IC50) in [1] (setting [13]) was determined as 2.21 µM. Moreover, the Activity in the series on HEK293 [5] is under 50%. Moreover, the selectivity ratio in series [2] was over 38.

Consider `O=C(Nc1nccs1)c1sc2ccccc2c1Cl`, for which the Activity in the series on HEK293 [5] was under 50%; in [6] it was 96%.

As to `CC1(C)CC(=O)c2sc(NC(=O)c3sc4c(Br)cccc4c3Cl)nc2C1`, the IC50 in series [1] (setting [13]) came to 0.32 µM; with L6, 25.2 µM; in series [11] it was 7.13 µM. Also, the selectivity ratio is 4 in series [10] and over 130 in [2]. The Activity in the series on HEK293 [4] was under 50%.

With `CC1(C)CC(=O)c2sc(NC(=O)c3sc4cc(Br)ccc4c3Cl)nc2C1`, in [1] (setting [13]), the concentration for half-maximal inhibition (IC50) is 6.53 µM. The Activity with HEK293 [8] is under 50%. Further, the selectivity ratio in series [2] is over 12.

Broadly, the IC50 is the point on the concentration scale where inhibition reaches its midpoint.

Source of the values: ChEMBL document CHEMBL4673193, “Investigation of thiazolyl-benzothiophenamides as potential agents for African sleeping sickness” (RSC Med Chem, 2020).
